The list is not random: actives were taken first. Their share in the collection is about 5.5%.
PLAP act – activates human placental alkaline phosphatase; P05187; purified PLAP enzyme, luminescent substrate read-out; hits give high values; activation fold at 20 µM; 1.2% of 96,000 active; AID 696; in the data active = activation fold above about 2
Target sequence (P05187 whole entry, looked up): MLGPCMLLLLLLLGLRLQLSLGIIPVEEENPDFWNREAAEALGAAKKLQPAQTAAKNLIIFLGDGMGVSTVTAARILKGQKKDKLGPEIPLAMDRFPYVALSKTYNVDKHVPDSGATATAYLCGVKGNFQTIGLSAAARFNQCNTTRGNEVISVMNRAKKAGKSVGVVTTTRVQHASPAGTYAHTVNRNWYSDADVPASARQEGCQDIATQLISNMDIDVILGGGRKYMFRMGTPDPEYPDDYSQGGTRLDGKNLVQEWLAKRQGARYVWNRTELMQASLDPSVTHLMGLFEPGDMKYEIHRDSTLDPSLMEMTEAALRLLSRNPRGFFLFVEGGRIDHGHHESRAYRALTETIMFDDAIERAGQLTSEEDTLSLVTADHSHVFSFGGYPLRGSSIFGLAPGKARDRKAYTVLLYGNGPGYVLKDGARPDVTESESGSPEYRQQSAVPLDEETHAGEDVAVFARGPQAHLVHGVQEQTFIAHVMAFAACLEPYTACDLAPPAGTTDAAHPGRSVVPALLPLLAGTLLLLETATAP
PostGolgi yeast – growth inhibition of a yeast mutant, post-Golgi transport screen | inhibition, % at 10 µM | 0.9% of 98,000 active | AID 739 | post-Golgi transport phenotypic cell assay;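 also: yeast cells grown in 1536-well plates; yeast grown about 18 h at 30C before absorbance read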
PostGolgi ctrl – growth of the yeast control strain, post-Golgi counter-screen; efflux-deficient yeast background strain, growth absorbance A615, 16 h; inhibition, % at 10 µM; 5% of 98,000 active; AID 738
Ecoli WT expand – E. coli BW25113 growth inhibition, expanded screen; OD600 absorbance; growth inhibition, % at 100 µM; 0.15% of 98,000 active; AID 710;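 active = growth inhibition above about 50% at one test dose, limit read from the data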;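 also: growth measured after 20 h incubation at 37 °C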
HePTP inhibitor – blocks human HePTP tyrosine phosphatase; AID 521; recombinant HePTP phosphatase activity, OD absorbance; 0.64% of 110,000 active; P35236; inhibition, % at 20 µM; in the data active = inhibition above about 50%;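 also: plate controls were vehicle for no effect and reference inhibitor for full effect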
Ecoli tolC – blocks growth of E. coli BW25113 tolC mutant; OD615; growth inhibition, % at 10 µM (by protocol); 2.2% of 65,000 active;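 active = growth inhibition at or above a cutoff equal to the mean over every tested compound plus 3 SD, cut at about 60% in these data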;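 also: growth measured after 20 h incubation at 37 °C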
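Material: E. coli BW25113 ΔtolC::kan, tolC deletion mutant strain. Measure: percent growth inhibition. Schedule: 37 °C, 20 h exposure. Doses: single-point testing at 10 µM. Signal: A615 absorbance measurement. Buffer or medium: kanamycin-containing LB broth (50 µg/mL).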
* = called active by the depositor. Rule as the data show it, unless noted: active = inhibition above about 30%; inactive = the rest.

Screening O=C(O)CCSc1nc(C(F)(F)F)cc(=O)n1-c1ccccc1 returned PLAP act 1.2, PostGolgi yeast -14, PostGolgi ctrl 30* and Ecoli WT expand 2.
For COc1cccc(/C=C2\C(=O)NC(=O)N(c3ccccc3)C2=O)c1OC the results were HePTP inhibitor 3.
`O=C1c2ccccc2C(=O)N1CSc1nnc2c3ccccc3n(CCc3ccccc3)c2n1` gave PLAP act 1, PostGolgi yeast 8, PostGolgi ctrl 8 and Ecoli WT expand -12.
NC1=NC2(CCC(c3ccccc3)CC2)n2c(nc3ccccc32)N1 (stereo unspecified) was read as PLAP act 2.8*, PostGolgi yeast -4, PostGolgi ctrl 0, Ecoli WT expand 22, HePTP inhibitor 0 and Ecoli tolC 36.
Screening O=C(CSc1ncn[nH]1)N(C1CCCCC1)C1CCCCC1 returned PLAP act 2*, PostGolgi yeast -2, PostGolgi ctrl -1 and Ecoli WT expand 4.
For C=CCNC(=O)CN(c1ccc(OC)cc1)S(=O)(=O)c1ccc(OC)c(OC)c1 the results were HePTP inhibitor 6.
O=C(CC1SC(=Nc2ccccc2)N(c2ccccc2)C1=O)Nc1ccccc1 (stereo unspecified) was read as HePTP inhibitor 8.
For COc1ccc(/C=C(/C(=O)c2ccc(Cl)cc2Cl)n2cncn2)cc1 the results were PLAP act 1, PostGolgi yeast 85*, PostGolgi ctrl 33* and Ecoli WT expand 5.
`O=C1CC(Cc2ccc(Cl)cc2)C(=O)N1c1ccc(F)cc1` (stereo unspecified) gave HePTP inhibitor -3.
For N=c1nc(N)nc2n1NC(c1ccc(F)cc1)=CS2 the results were PLAP act 1, PostGolgi yeast 99*, PostGolgi ctrl -10, Ecoli WT expand 7, HePTP inhibitor -5 and Ecoli tolC 3.
Screening O=C(NNC(=S)Nc1ccccc1)c1ccncc1 returned PLAP act 2*, PostGolgi yeast -4, PostGolgi ctrl 14 and Ecoli WT expand -2.
Screening CCOC(=O)c1sc(-c2ccccc2)cc1NC(=O)CSc1nnnn1C returned PLAP act 1.6, PostGolgi yeast 9, PostGolgi ctrl 74*, Ecoli WT expand -16, HePTP inhibitor 3 and Ecoli tolC 25.
For COc1ccc(Cl)cc1C(=O)NNC(=S)NC(=O)c1cc(-c2ccccc2)nc2ccccc12 the results were PLAP act 1.5, PostGolgi yeast -7, PostGolgi ctrl 17 and Ecoli WT expand -10.
Screening Cc1ccc(S(=O)(=O)Nc2ccccn2)cc1C returned HePTP inhibitor 7.
Screening CCOc1cccc(C2C(C(=O)OC)=C(C)N(C)C(C)=C2C(=O)OC)c1 returned HePTP inhibitor 1.
COc1ccc(OCC(O)Cn2c(=N)n(Cc3ccccc3)c3ccccc32)cc1 (stereo unspecified) was read as PLAP act 8, PostGolgi yeast 1, PostGolgi ctrl -4, Ecoli WT expand 25, HePTP inhibitor 5 and Ecoli tolC 66*.
For COc1cc(/C=N/n2cnnc2)ccc1O the results were HePTP inhibitor 0.
For CS(=O)(=O)N1CCC(C(=O)NCCN2CCN(Cc3ccccc3)CC2)CC1 the results were PLAP act 1.1, PostGolgi yeast 31*, PostGolgi ctrl -3, Ecoli WT expand 6, HePTP inhibitor 1 and Ecoli tolC 0.
`COCCn1c(SCC(=O)N2CCCCC2)nc2ccccc2c1=O` gave PLAP act 1.1, PostGolgi yeast 14, PostGolgi ctrl 10, Ecoli WT expand -3, HePTP inhibitor 13 and Ecoli tolC -3.
For COc1ccc(NC(=O)CSc2nc3c(c(=O)n2-c2ccc(F)cc2)SCC3)cc1 the results were PLAP act 1.1, PostGolgi yeast -8, PostGolgi ctrl 9, Ecoli WT expand -13, HePTP inhibitor 14 and Ecoli tolC 5.
CCOc1ccc(C2C(C#N)=C(N)SC(N)=C2C#N)cc1OC was read as PLAP act 1.9, PostGolgi yeast -3, PostGolgi ctrl 12, Ecoli WT expand 2, HePTP inhibitor 5 and Ecoli tolC 3.
`O=S(=O)(Cc1ccccc1)N1CCCC(c2nc(-c3ccc(F)cc3)no2)C1` (stereo unspecified) gave PLAP act 1, PostGolgi yeast 2, PostGolgi ctrl 33*, Ecoli WT expand -4, HePTP inhibitor 9 and Ecoli tolC -16.
`CCOC(=O)c1ccc(N2C(=O)c3n[nH]c(C)c3C2c2ccc(OC)cc2OC)cc1` (stereo unspecified) gave Ecoli tolC 68*.
Cc1ccc(C2c3c(-c4ccccc4O)n[nH]c3C(=O)N2Cc2ccncc2)cc1 (stereo unspecified) was read as PLAP act 1.7, PostGolgi yeast -6, PostGolgi ctrl -2, Ecoli WT expand 5, HePTP inhibitor 3 and Ecoli tolC 69*.
`O=C(O)c1ccc(Cl)c(-c2ccc(/C=N\Nc3ccc([N+](=O)[O-])cn3)o2)c1` gave HePTP inhibitor 54*.
`CC(=O)NS(=O)(=O)c1ccc(NC(=O)c2ccc([N+](=O)[O-])cc2[N+](=O)[O-])cc1` gave HePTP inhibitor 70*.
